Measured values gathered from unrelated publications.
Cell line: HCT-116
Read-out: cell growth or viability

For `COc1ccc(N(Cc2csc(-c3ccccc3)n2)C(=O)CCCCCC(=O)NO)cc1`, the IC50 was 1.12 µM (MTT; 72 h).
The IC50 of `COc1ccc2c(-c3ncc(-c4ccccc4)o3)nn(Cc3ccccc3)c2c1` is reported as 80.9 µM (48 h).
`FC(F)(F)c1ccc(-c2cc(CNc3cccc4cccnc34)on2)cc1` gave an IC50 of > 100 µM (MTS; 72 h).
For `O=C1CS/C(=N\c2ccc(F)cc2O)N1c1nnc(-c2ccc(C(F)(F)F)cc2/N=C2\SCC(=O)N2c2ccc(F)cc2O)s1`, the IC50 was 17.2 µM (MTT).
`O=[N+]([O-])c1ccc(O)c(C=NNc2ccc(C(F)(F)F)cc2)c1` gave an IC50 of 11.3 µM (MTT; 24 h).
`O=C1CS/C(=N\c2cc(C(F)(F)F)ccc2-c2nnc(N3C(=O)CS/C3=N\c3cc(O)cc(Br)c3)s2)N1c1cc(O)cc(Br)c1` has an IC50 of 78.1 µM (MTT).
`FC(F)(F)c1ccc(-c2noc(-c3nn(Cc4ccc(Cl)cc4Cl)c4ccccc34)n2)cc1` gave an IC50 of 137 µM (48 h).
`O=C1C(=Nc2cccc(Cl)c2)c2ccccc2N1Cc1ccc([N+](=O)[O-])cc1` gave an IC50 of 0.84 µM (MTT; 48 h).
For `O=C(CSc1nc2ccccc2s1)N/N=C/c1ccc(OCC(=O)Nc2cccc([N+](=O)[O-])c2)cc1`, the IC50 was 13.3 µM (MTS; 72 h).
For `CC(C)c1ccc(/C=C2\N=C(SCC(=O)c3ccccc3)N(c3ccccc3)C2=O)cc1`, the IC50 was 83.7 µg/mL (MTT).
`c1ccc(Cc2nnc(-c3nn(Cc4ccccc4)c4ccccc34)o2)cc1` gave an IC50 of 15.1 µM (48 h).
The IC50 of `CCCNC(=S)N/N=C/c1cccc2cc3ccccc3nc12` is reported as 43.3 µM (MTT; 48 h).
The IC50 of `O=[N+]([O-])c1cc(I)c(O)c(C=NNc2ccccc2)c1` is reported as 6.34 µM (MTT; 24 h).
`CC(C)c1cccc(C(C)C)c1N=C1C(=O)N(Cc2cccc(Cl)c2)c2ccccc21` has an IC50 of 22.4 µM (MTT; 48 h).
With `O=C1CS/C(=N\c2cc(C(F)(F)F)ccc2-c2nnc(N3C(=O)CS/C3=N\c3cccc(Cl)c3)s2)N1c1cccc(Cl)c1` the IC50 was 57.1 µM (MTT).
`O=C(C=Cc1ccc(OCCOc2ccc(C=CC(=O)c3cccs3)cc2)cc1)c1cccs1` gave an IC50 of 17.1 µM (MTT; 48 h).
The IC50 of `N#Cc1ccc(-c2cc(COc3cc(=O)oc4ccccc34)on2)cc1` is reported as > 100 µM (MTS; 72 h).
The IC50 of `S=C(N/N=C/c1cccc2cc3ccccc3nc12)Nc1ccccc1` is reported as > 50 µM (MTT; 48 h).
`COc1cc([C@@H]2c3cc4c(cc3[C@@H](O[C@@H]3O[C@@H]5CO[C@@H](C)O[C@H]5[C@H](O)[C@H]3O)[C@H]3COC(=O)[C@H]23)OCO4)cc(OC)c1O` has an IC50 of 2.4 µM (SRB; 72 h).
`c1ccc(-c2cc(CNc3cccc4cccnc34)on2)cc1` has an IC50 of > 100 µM (MTS; 72 h).
For `Cc1ccc(CN2C(=O)C(=Nc3c(C(C)C)cccc3C(C)C)c3ccccc32)cc1`, the IC50 was 30.9 µM (MTT; 48 h).
With `CC(=O)c1nc2ccccc2n1Cc1cn([C@@H]2O[C@H](CO)[C@H](O)[C@H](O)[C@H]2O)nn1` the IC50 was 8.68 µM (LDH; 48 h).
The IC50 of `COc1ccc(CNC(=O)Cn2cc(COc3ncnc4[nH]cnc34)nn2)cc1` is reported as > 100 µM (MTT).
`OCn1ccnc1` gave an IC50 of 10.7 µM (MTT; 24 h).
For `CC1(P2(=O)CCCCC2)C=CCC=C1`, the IC50 was > 100 µM (MTT; 72 h).
For `Cc1cccc(N=C2C(=O)N(Cc3ccccc3)c3ccccc32)c1`, the IC50 was 2.72 µM (MTT; 48 h).
With `CC(=O)OC[C@H]1O[C@@H](n2cc(Cn3c(C(=O)/C=C/c4ccc(F)cc4)nc4ccccc43)nn2)[C@H](OC(C)=O)[C@@H](OC(C)=O)[C@H]1OC(C)=O` the IC50 was 6.49 µM (LDH; 48 h).
With `O=C1C(=Nc2ccccc2I)c2ccccc2N1Cc1cccc(Cl)c1` the IC50 was 4.86 µM (MTT; 48 h).
The IC50 of `O=c1[nH]cc(F)c(=O)[nH]1` is reported as 17 µM (MTT; 48 h).
The IC50 of `O=[N+]([O-])c1cc(I)c(O)c(C=NNc2ccc(C(F)(F)F)cc2)c1` is reported as 9.43 µM (MTT; 24 h).
`O=c1cc(OCc2cc(-c3ccc(C(F)(F)F)cc3)no2)c2ccccc2o1` has an IC50 of > 100 µM (MTS; 72 h).
`Cc1nnc(-c2nn(Cc3ccc(Cl)cc3Cl)c3ccccc23)o1` has an IC50 of 48.4 µM (48 h).
`Cc1cc(NS(=O)(=O)c2ccc(NC(=O)/C(C#N)=C/c3ccncc3)cc2)no1` has an IC50 of 187 µM (MTT; 48 h).
`CC(C)c1ccc(/C=C2\NC(=S)N(c3ccccc3)C2=O)cc1` gave an IC50 of 63.2 µg/mL (MTT).
The IC50 of `COc1cccc2c1C(=O)c1c(O)c3c(c(O)c1C2=O)C[C@@](O)(C(=O)CO)C[C@@H]3O[C@H]1C[C@H](N)[C@H](O)[C@H](C)O1` is reported as 0.2 µM (MTT; 72 h).
For `Cc1cc2c(C(N)=O)cccc2n1-c1nc2c(c(NCc3ccccc3)n1)CCCN2`, the IC50 was 0.7 µM (ATP luminescence; 72 h).
`Cc1cccc([N+](=O)[O-])c1N=C1SCC(=O)N1c1nnc(-c2ccc(C(F)(F)F)cc2N=C2SCC(=O)N2c2c(C)cccc2[N+](=O)[O-])s1` has an IC50 of 61.2 µM (MTT).
`Cc1cc2c(C(N)=O)cccc2n1-c1nc2c(c(NCc3cccnc3)n1)CCCN2` has an IC50 of 1 µM (ATP luminescence; 72 h).
For `CC(C)c1cccc(C(C)C)c1N=C1C(=O)Nc2ccccc21`, the IC50 was 4.65 µM (MTT; 48 h).
With `Cc1cc2c(C(N)=O)cccc2n1-c1nc2c(c(NCc3cccc(O)c3)n1)CCCN2` the IC50 was 0.7 µM (ATP luminescence; 72 h).
`CCc1ccc(N=C2C(=O)N(Cc3ccccc3)c3ccccc32)cc1` has an IC50 of 0.9 µM (MTT; 48 h).
With `O=[N+]([O-])c1cc(I)c(O)c(C=NNc2ccc(Cl)cc2)c1` the IC50 was 13.9 µM (MTT; 24 h).
The IC50 of `Cc1cccc(N=C2C(=O)N(Cc3cccc(Cl)c3)c3ccccc32)c1` is reported as 7.13 µM (MTT; 48 h).
With `Cc1cc(Cn2ccnc2)nn1C` the IC50 was 241 µM (MTT; 24 h).
